Consider three compounds from ChEMBL document CHEMBL1152541, “Staurosporine tethered peptide ligands that target cAMP-dependent protein kinase (PKA): optimization and selectivity profiling” (Bioorg Med Chem, 2009).

The target of test [1] is Atypical kinase COQ8A, mitochondrial (Homo sapiens) (UniProt Q8NI60). The experiment in a line: Binding affinity to human ADCK3 at 500 nM by cell-based competition binding assay relative to control in presence of DTT. In outline:
(§1)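 Kinase binding profiling ran on a commercial (Ambit) competitive binding screen against a panel of 90 kinases. The screen used reducing conditions with 7.5 mM DTT. To withstand the DTT, the bivalent ligand was tested as its amide isostere, with the disulfide replaced. A staurosporine derivative carrying a 3 β-alanine linker was run as the reference compound.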

The target of test [2] is RAC-beta serine/threonine-protein kinase (Homo sapiens) (UniProt P31751). The experiment in a line: Binding affinity to human AKT2 at 500 nM by cell-based competition binding assay relative to control in presence of DTT. The gist of the method:
as §1

Test [3] addresses Aurora kinase B (Homo sapiens) (UniProt Q96GD4). The experiment in a line: Binding affinity to human aurora kinase B at 500 nM by cell-based competition binding assay relative to control in presence of DTT.
Test [4] deals with Tyrosine-protein kinase receptor UFO (Homo sapiens) (UniProt P30530). The experiment in a line: Binding affinity to human AXL at 500 nM by cell-based competition binding assay relative to control in presence of DTT. In outline: as §1
Sequence of Tyrosine-protein kinase receptor UFO (Homo sapiens) (P30530 whole entry): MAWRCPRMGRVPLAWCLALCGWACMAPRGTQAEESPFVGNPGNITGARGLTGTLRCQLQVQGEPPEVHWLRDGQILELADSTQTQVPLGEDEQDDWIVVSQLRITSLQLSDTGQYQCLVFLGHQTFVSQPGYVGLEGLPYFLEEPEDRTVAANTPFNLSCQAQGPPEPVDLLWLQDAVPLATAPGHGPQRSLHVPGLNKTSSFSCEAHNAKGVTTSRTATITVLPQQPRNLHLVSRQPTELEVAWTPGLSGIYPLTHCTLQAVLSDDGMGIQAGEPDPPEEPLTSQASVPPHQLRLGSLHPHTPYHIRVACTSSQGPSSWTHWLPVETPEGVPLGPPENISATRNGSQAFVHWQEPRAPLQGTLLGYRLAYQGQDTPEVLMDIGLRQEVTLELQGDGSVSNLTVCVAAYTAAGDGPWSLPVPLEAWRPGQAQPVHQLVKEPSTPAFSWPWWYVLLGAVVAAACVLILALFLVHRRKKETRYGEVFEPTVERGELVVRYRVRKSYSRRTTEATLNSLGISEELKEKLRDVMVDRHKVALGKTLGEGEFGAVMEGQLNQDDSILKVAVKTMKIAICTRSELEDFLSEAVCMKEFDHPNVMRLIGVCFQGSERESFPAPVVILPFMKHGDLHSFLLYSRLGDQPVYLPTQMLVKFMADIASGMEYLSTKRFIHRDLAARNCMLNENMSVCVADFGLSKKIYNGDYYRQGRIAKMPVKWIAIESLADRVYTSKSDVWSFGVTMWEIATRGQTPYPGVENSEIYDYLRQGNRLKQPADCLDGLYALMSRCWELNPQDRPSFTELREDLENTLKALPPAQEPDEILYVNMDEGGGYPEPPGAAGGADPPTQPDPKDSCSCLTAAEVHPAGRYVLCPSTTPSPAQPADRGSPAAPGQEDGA
The target of test [5] is T1, Bone morphogenetic protein receptor type-2 (Homo sapiens) (UniProt Q13873).
T1 sequence (whole entry): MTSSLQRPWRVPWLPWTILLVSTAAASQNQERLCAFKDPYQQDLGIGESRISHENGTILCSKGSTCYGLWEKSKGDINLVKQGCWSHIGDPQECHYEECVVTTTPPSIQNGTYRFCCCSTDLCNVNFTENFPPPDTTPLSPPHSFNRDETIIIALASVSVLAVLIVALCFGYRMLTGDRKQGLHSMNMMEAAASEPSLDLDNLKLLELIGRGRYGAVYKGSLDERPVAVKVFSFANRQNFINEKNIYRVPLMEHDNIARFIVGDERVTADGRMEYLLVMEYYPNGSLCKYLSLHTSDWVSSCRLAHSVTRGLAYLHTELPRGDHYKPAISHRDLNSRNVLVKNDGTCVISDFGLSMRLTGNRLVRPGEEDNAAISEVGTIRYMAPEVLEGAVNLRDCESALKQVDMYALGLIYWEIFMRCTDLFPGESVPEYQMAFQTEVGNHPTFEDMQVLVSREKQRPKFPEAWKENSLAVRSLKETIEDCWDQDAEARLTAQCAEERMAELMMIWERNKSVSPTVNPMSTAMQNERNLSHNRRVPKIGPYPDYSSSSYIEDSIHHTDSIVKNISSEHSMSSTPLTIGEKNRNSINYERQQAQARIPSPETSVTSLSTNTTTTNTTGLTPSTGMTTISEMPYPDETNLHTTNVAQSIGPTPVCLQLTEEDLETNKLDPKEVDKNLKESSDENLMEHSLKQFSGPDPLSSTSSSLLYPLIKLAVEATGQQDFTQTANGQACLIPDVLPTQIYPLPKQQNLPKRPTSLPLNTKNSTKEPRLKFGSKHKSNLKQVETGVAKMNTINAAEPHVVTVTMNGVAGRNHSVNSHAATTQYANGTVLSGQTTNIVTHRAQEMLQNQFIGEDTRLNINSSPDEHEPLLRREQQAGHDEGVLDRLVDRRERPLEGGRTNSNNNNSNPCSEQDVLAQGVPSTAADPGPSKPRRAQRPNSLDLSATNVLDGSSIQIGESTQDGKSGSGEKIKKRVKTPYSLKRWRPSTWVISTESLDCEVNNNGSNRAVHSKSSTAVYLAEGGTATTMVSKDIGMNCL
The experiment in a line: Binding affinity to human BMPR2 at 500 nM by cell-based competition binding assay relative to control in presence of DTT. In outline: as §1

Test [6] addresses Cyclin-dependent kinase 2 (Homo sapiens) (UniProt P24941). As to the kind of experiment: Ratio of compound to staurosporine binding affinity to human CDK2 in presence of DTT.
Test [7] has as its target Ephrin type-A receptor 2 (Homo sapiens) (UniProt P29317). As to the kind of experiment: Binding affinity to human EPHA2 at 200 nM by cell-based competition binding assay relative to control in presence of DTT. In outline: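 Commercial (Ambit) competitive kinase-binding panel of 90 kinases measured the binding profile. Run under reducing conditions of 7.5 mM DTT. Binding is expressed relative to control.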

Test [8] deals with Insulin-like growth factor 1 receptor (Homo sapiens) (UniProt P08069). The experiment in a line: Binding affinity to human IGF1R at 200 nM by cell-based competition binding assay relative to control in presence of DTT. The gist of the method: (§2)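 Competition binding screen (Ambit) across a panel of 90 kinases, scoring test ligand displacement of each kinase's binding relative to control. The screen ran under reducing conditions with 7.5 mM DTT.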
Sequence of Insulin-like growth factor 1 receptor (Homo sapiens) (P08069 31-736 limits assumed): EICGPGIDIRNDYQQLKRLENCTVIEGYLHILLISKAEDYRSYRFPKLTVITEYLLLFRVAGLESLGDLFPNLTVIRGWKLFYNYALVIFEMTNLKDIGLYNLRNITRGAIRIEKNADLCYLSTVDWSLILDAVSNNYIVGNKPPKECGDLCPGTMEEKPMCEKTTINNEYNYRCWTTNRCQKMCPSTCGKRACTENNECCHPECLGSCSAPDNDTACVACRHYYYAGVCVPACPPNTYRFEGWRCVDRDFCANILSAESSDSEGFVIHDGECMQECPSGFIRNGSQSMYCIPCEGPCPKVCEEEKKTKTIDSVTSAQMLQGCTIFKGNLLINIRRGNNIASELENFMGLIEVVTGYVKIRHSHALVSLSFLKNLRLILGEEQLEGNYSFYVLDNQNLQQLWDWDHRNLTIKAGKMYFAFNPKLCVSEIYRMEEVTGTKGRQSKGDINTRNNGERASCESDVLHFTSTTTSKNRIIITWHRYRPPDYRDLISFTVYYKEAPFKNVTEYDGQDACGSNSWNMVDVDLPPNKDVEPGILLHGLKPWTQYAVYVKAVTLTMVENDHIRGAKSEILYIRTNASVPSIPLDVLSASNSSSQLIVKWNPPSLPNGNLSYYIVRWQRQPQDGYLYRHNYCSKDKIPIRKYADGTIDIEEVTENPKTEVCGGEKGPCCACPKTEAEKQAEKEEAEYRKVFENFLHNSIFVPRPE
Sequence of Insulin-like growth factor 1 receptor (Homo sapiens) (P08069 741-1367 limits assumed): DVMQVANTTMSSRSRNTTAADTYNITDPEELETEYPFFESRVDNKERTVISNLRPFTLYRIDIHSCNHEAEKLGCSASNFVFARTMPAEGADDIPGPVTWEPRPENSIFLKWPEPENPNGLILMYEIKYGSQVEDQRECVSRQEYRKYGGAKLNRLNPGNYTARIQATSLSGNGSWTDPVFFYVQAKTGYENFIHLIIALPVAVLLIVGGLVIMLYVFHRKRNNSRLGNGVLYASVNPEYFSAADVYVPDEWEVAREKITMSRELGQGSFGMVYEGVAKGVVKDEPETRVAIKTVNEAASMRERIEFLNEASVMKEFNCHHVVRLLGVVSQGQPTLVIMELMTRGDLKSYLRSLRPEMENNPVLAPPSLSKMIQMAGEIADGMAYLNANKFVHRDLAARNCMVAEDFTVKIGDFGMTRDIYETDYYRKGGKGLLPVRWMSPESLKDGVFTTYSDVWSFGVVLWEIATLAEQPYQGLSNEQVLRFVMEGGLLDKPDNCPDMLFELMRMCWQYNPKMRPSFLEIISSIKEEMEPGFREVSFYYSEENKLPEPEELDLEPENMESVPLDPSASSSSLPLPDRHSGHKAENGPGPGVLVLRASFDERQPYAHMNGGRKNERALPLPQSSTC

Test [9] deals with T2, Serine/threonine-protein kinase STK11 (Homo sapiens) (UniProt Q15831).
T2 sequence (whole entry): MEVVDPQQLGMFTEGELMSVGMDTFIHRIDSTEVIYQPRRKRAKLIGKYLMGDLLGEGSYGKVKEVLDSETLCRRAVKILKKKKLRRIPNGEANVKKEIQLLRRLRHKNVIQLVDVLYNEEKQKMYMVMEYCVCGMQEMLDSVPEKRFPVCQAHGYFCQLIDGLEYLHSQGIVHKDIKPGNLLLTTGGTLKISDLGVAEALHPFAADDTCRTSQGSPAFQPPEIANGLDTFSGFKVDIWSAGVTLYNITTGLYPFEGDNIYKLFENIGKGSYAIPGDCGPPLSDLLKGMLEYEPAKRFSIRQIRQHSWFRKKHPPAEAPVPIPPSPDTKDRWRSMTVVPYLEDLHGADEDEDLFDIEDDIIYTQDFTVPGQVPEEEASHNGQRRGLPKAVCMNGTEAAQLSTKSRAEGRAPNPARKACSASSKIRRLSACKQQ
The experiment in a line: Binding affinity to human LKB1 at 200 nM by cell-based competition binding assay relative to control in presence of DTT. In outline:
as §2

Test [10] has as its target MAP kinase-interacting serine/threonine-protein kinase 1 (Homo sapiens) (UniProt Q9BUB5). As to the kind of experiment: Binding affinity to human MKNK1 at 200 nM by cell-based competition binding assay relative to control in presence of DTT.
The target of test [11] is MAP kinase-interacting serine/threonine-protein kinase 2 (Homo sapiens) (UniProt Q9HBH9). As to the kind of experiment: Binding affinity to human MKNK2 at 200 nM by cell-based competition binding assay relative to control in presence of DTT.
Sequence of MAP kinase-interacting serine/threonine-protein kinase 2 (Homo sapiens) (Q9HBH9 whole entry, looked up): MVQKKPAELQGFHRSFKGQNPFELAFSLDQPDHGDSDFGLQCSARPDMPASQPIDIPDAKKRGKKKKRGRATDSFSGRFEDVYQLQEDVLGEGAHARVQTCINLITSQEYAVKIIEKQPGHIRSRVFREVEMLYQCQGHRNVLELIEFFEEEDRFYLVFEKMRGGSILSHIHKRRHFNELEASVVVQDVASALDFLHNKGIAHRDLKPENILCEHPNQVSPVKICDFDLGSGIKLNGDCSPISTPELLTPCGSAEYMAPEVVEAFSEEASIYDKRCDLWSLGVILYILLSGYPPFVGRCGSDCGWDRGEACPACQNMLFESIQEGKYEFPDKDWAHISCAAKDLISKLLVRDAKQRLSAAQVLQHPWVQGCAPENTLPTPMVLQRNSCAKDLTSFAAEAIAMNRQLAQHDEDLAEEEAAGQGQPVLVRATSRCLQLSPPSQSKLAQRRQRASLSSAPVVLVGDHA
Test [12] can be described thus: Inhibition of PKA assessed as [gamma-32P]ATP labeling of kemptide at 33 to 100 nM by liquid scintillation counting in presence of DTT.
Test [13] addresses Proto-oncogene tyrosine-protein kinase receptor Ret (Homo sapiens) (UniProt P07949). As to the kind of experiment: Binding affinity to human RET at 200 nM by cell-based competition binding assay relative to control in presence of DTT.
In test [14] the target is Cyclin-dependent kinase 7 (Homo sapiens) (UniProt P50613). The experiment in a line: Binding affinity to human CDK7 at 50 nM by cell-based competition binding assay relative to control in presence of DTT. The gist of the method: as §1
Sequence of Cyclin-dependent kinase 7 (Homo sapiens) (P50613 whole entry): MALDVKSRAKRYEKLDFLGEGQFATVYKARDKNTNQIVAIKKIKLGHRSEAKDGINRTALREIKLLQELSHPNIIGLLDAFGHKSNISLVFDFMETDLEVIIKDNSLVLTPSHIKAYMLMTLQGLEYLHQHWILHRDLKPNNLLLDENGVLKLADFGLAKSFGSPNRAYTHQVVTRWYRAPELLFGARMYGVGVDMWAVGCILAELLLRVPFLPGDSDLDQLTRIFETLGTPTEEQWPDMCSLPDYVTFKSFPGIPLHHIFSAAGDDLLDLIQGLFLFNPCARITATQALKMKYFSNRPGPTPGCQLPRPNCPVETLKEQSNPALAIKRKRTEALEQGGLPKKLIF
Test [15] deals with Serine/threonine-protein kinase pim-3 (Homo sapiens) (UniProt Q86V86). The experiment in a line: Binding affinity to human PIM3 at 50 nM by cell-based competition binding assay relative to control in presence of DTT.

Activity calls are given as the source filed them. The calls are words filed in the database; no cut-off is given here. *1 amine or outer side, *2 acyl side, *3 side chain or, on linkers, in order; H or OH if unused. Where a SMILES comes first, the peptide text is derived from it. Bridges are numbered along the chain shown (N, C = ends). [ ]: non-standard residue; d: D form. The star is where a group is joined. Staurosporine = CO[C@@H]1[C@H](N(C)*)C[C@H]2O[C@]1(C)n1c3ccccc3c3c4c(c5c6ccccc6n2c5c31)C(=O)NC4; Suc = O=C(CCC(=O)[*:2])[*:1]; Dap = NC[C@H](N)C(=O)O; βAla = NCCC(=O)O

Sequence of Proto-oncogene tyrosine-protein kinase receptor Ret (Homo sapiens) (P07949 whole entry): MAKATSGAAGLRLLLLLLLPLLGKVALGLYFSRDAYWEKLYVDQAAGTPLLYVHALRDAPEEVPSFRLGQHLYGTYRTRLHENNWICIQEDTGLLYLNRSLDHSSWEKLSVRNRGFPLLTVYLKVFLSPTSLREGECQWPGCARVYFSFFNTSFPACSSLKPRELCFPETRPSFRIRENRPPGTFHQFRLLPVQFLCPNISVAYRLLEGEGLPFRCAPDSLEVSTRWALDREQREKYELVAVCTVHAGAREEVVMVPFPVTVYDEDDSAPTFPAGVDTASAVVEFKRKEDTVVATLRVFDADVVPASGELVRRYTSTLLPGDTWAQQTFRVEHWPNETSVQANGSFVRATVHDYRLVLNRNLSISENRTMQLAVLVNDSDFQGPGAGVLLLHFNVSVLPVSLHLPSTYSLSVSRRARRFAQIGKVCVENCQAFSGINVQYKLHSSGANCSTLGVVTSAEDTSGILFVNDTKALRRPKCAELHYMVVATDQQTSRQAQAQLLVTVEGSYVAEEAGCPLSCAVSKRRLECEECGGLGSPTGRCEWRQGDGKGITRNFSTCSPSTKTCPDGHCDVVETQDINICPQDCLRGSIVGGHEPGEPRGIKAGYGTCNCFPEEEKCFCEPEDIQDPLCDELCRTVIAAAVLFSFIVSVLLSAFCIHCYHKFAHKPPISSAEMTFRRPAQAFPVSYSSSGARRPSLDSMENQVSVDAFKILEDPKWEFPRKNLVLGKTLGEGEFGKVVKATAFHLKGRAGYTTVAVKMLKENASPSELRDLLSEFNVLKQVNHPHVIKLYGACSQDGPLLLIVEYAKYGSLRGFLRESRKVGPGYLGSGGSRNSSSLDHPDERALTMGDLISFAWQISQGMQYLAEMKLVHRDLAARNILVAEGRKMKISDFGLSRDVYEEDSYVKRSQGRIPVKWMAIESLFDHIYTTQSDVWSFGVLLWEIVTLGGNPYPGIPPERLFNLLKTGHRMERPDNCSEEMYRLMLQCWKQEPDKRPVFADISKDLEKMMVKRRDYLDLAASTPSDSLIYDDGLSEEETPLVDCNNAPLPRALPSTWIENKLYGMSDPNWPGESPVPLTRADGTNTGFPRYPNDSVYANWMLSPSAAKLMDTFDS
Sequence of RAC-beta serine/threonine-protein kinase (Homo sapiens) (P31751 whole entry): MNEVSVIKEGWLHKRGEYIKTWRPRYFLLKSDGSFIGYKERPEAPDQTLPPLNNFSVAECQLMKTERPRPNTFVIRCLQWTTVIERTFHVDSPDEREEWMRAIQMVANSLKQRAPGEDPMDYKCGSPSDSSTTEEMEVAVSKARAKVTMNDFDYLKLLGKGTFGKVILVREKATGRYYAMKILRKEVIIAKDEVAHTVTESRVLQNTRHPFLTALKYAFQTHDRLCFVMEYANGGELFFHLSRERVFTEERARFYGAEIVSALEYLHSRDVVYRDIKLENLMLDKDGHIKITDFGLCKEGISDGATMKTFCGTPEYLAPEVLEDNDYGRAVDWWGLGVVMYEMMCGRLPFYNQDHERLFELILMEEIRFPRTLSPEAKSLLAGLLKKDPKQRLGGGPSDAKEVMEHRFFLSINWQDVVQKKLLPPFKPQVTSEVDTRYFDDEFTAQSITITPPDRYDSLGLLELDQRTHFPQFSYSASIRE
Sequence of Aurora kinase B (Homo sapiens) (Q96GD4 whole entry): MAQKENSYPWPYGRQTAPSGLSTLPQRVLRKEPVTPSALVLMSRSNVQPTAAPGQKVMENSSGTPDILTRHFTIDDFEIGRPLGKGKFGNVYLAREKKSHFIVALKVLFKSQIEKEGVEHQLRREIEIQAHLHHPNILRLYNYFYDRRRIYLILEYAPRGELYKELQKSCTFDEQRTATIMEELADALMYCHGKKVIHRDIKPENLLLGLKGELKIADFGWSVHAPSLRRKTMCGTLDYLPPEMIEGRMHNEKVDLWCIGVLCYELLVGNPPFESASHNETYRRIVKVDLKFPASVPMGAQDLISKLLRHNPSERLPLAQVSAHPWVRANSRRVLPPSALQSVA

For `CO[C@@H]1[C@H](N(C)C(=O)CCC(=O)NCCC(=O)NCCC(=O)NCCC(N)=O)C[C@H]2O[C@]1(C)n1c3ccccc3c3c4c(c5c6ccccc6n2c5c31)C(=O)NC4`, the Activity in test [1] came out at 91%; in test [2] it was 37%; in test [3], 0%; in test [4] it was 8%; in [5], 100%. In addition, the Selectivity ratio in [6] stood at 50.

Consider `CO[C@@H]1[C@H](N(C)C(=O)CCC(=O)NCCC(=O)NCCC(=O)NCCC(=O)NCCC(=O)NCCC(=O)NCCC(=O)NCCC(=O)N[C@H]2CSSC[C@@H](C(=O)NCC(N)=O)NC(=O)CNC(=O)[C@H](Cc3ccccc3)NC(=O)[C@H](C(C)C)NC(=O)[C@H](CCCNC(=N)N)NC(=O)[C@H](Cc3ccccc3)NC(=O)[C@H](C(C)C)NC2=O)C[C@H]2O[C@]1(C)n1c3ccccc3c3c4c(c5c6ccccc6n2c5c31)C(=O)NC4` ({Staurosporine-Suc-βAla-βAla-βAla-βAla-βAla-βAla-βAla}-CVFRVFGCG-NH2; disulfide 1-8), for which the Activity in test [7] is 100%; in test [8] it was 100%; in test [9], 81%; in test [10], 96%; in [11] it was 57%; in test [13], 40%. In test [12], the inhibition result is “inactive”.

With `CO[C@@H]1[C@H](N(C)C(=O)CCC(=O)NCCC(=O)NCCC(=O)NCCC(=O)NCCC(=O)NCCC(=O)NCCC(=O)NCCC(=O)N[C@H]2CNC(=O)C[C@@H](C(N)=O)NC(=O)CNC(=O)[C@H](Cc3ccccc3)NC(=O)[C@H](C(C)C)NC(=O)[C@H](CCCNC(=N)N)NC(=O)[C@H](Cc3ccccc3)NC(=O)[C@H](C(C)C)NC2=O)C[C@H]2O[C@]1(C)n1c3ccccc3c3c4c(c5c6ccccc6n2c5c31)C(=O)NC4` ({Staurosporine-Suc-βAla-βAla-βAla-βAla-βAla-βAla-βAla}-[Dap]VFRVFGD-NH2; lactam 1-8), the Activity in test [14] is 98%; in test [15] it was 66%. Further, the inhibition entry in test [12] is “Active”.
